Results on four molecules are retold here after BindingDB's records for doi:10.1016/j.bmc.2011.04.027 (University of Mansoura, 2011).

As a reminder, the IC50 is the concentration that inhibits the measured activity by half.

The target of the test is T1, Prostaglandin G/H synthase 1 (Ovis aries, UniProt P05979).
T1 sequence (P05979 whole entry): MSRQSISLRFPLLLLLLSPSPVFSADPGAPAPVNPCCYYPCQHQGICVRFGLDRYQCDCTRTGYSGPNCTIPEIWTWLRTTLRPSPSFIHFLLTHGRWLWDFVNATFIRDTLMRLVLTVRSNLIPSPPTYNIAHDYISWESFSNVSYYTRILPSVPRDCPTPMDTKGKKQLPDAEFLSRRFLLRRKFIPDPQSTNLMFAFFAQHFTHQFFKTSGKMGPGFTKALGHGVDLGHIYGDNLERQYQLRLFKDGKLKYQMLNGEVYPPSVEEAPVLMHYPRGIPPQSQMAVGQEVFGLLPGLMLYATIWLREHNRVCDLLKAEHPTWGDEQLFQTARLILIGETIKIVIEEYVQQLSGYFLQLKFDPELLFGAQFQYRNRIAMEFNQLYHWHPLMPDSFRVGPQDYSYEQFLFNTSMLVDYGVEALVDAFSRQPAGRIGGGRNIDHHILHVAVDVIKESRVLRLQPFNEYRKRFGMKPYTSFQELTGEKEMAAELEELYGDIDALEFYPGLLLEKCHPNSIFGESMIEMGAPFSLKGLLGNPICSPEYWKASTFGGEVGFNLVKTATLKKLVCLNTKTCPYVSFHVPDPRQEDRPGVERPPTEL
Description: Inhibition of ovine COX1 assessed as PGF2alpha production from PGH2 after 5 mins by enzyme immunoassay. In outline:
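Ovine COX-1 in reaction buffer with 2 mM phenol and heme, preincubated with six test concentrations (1 mL final) for 5 min at 37 °C. Arachidonic acid was then added and the reaction stopped with 1 M HCl after 2 min. Prostanoids were reduced with stannous chloride and quantified by competitive acetylcholinesterase-tracer EIA (Ellman's reagent, 410 nm). IC50 came from concentration–inhibition curves, duplicate determinations.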

Turning to `FC(F)(F)c1[nH]nc(-c2ccc(Cl)cc2)c1N=Nc1ccccc1Cl` [3-(4-Chlorophenyl)-4-(2-(2-chlorophenyl)hydrazono)-5-trifuoromethyl)-4H-pyrazole], the concentration for half-maximal inhibition (IC50) is above 50 µM.

On to `FC(F)(F)c1cc(N=Nc2c(-c3ccc(Cl)cc3)n[nH]c2C(F)(F)F)cc(C(F)(F)F)c1` [3-(4-Chlorophenyl)-4-(2-(3,5-bis(trifluoromethyl)phenyl)hydrazono)-5-trifuoromethyl)-4H-pyrazole], for which the IC50 is above 50 µM. With `COc1ccc(N=Nc2c(-c3ccc(Cl)cc3)n[nH]c2C(F)(F)F)cc1` [3-(4-Chlorophenyl)-4-(2-(4-methoxyphenyl)hydrazono)-5-trifuoromethyl)-4H-pyrazole] the figure was above 50 µM; with `O=[N+]([O-])c1ccc(/N=N/c2c(-c3ccc(Cl)cc3)n[nH]c2C(F)(F)F)cc1` [3-(4-Chlorophenyl)-4-(2-(4-nitrophenyl)hydrazono)-5-trifuoromethyl)-4H-pyrazole], above 50 µM.
